# Experimental data from different studies.
# Compare with care: the assays were run in different laboratories.
# Cell line: MCF7
# Read-out: cell growth or viability
Compound,assay,conditions,IC50
C[C@@H]1O[C@@H](O[C@H]2C[C@@H](O)[C@]3(CO)[C@H]4[C@H](O)C[C@]5(C)[C@@H](C6=CC(=O)OC6)CC[C@]5(O)[C@@H]4CC[C@]3(O)C2)[C@H](O)[C@H](O)[C@H]1O,resazurin,72 h,0.053 µM
CO[C@]1([C@@H]2CSC(=O)N2C)C[C@H]2C[C@@H](CC[C@H](C)/C=C\C=C\CC/C(C)=C\C(=O)O2)O1,MTT,72 h,13.1 µM
CC1c2c(c3ccccc3oc2=O)Oc2ncn(N)c(=N)c21 (stereo not shown),MTT,72 h,> 75 µM
O=c1ccc2cc3ccoc3cc2o1,WST-1,48 h,32.4 µM
CCC1(c2ccc(N)cc2)CCC(=O)NC1=O (stereo not shown),CCK-8,48 h,> 50 µM
COc1cc2c3c(n(CCCN4CCOCC4)c(=O)c2cc1OC)-c1cc2c(cc1C3=O)OCO2,,72 h,0.288 µg/mL
O=C(Oc1ccc(Cl)cc1)[c-]1cccc1.[Fe+2].c1cc[cH-]c1,MTT,72 h,33 µM
COC(C(=O)N1C(=O)SCC1C1(OC)CC2CC(CCC(C)C=CC=CCCC(C)=CC(=O)O2)O1)c1ccccc1 (stereo not shown),MTT,72 h,15.4 µM
N.N.[Cl][Pt][Cl],MTT,48 h,15.6 µM
O=C(Oc1ccc(Br)cc1)[c-]1cccc1.[Fe+2].c1cc[cH-]c1,MTT,72 h,9.2 µM
C/C1=C/C(=O)O[C@@H]2C[C@@H](CC[C@H](C)/C=C\C=C\CC1)O[C@@](OCCc1ccccc1)([C@@H]1CSC(=O)N1)C2,MTT,72 h,0.1 µM
O=C(O)CCCc1ccc(N(CCCl)CCCl)cc1,CCK-8,48 h,38.5 µM
COc1c2c(cc3c1OCO3)[C@]13C=C[C@H](OC)C[C@@H]1[N@](C2)C[C@H]3OC(=O)c1ccoc1,WST-1,,> 10 µM
CO[C@]1([C@@H]2CSC(=O)N2C(=O)c2ccccc2)C[C@H]2C[C@@H](CC[C@H](C)/C=C\C=C\CC/C(C)=C\C(=O)O2)O1,MTT,72 h,0.55 µM
O=c1ccc2ccc3occc3c2o1,WST-1,48 h,7 µM
COC1(C2CSC(=O)N2)CC2CC(CCC(C)C=CC=CCCC(C)=CC(=O)O2)O1 (stereo not shown),MTT,72 h,10.2 µM
COc1c2c(cc3c1OCO3)[C@]13C=C[C@H](OC)C[C@@H]1[N@](C2)C[C@H]3OC(=O)c1ccco1,WST-1,,> 10 µM
CO[C@]1([C@@H]2CSC(=O)N2CCCO)C[C@H]2C[C@@H](CC[C@H](C)/C=C\C=C\CC/C(C)=C\C(=O)O2)O1,MTT,72 h,19.2 µM
O=C1[O][Pt]2([NH][C@@H]3CCCC[C@H]3[NH]2)[O]C1=O,MTT,96 h,2.6 µM
